E-selectin induc: E-selectin induction in HUVECs, primary screen, imaging, HUVEC, immunofluorescence imaging, single point. activation, % at 7.58 µM. AID 686992, 2013. normalized: neutral wells 0, TNF-alpha wells 100. hit rate 0.37% among 260,000;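 active = mean E-selectin-positive cell signal at least 10% of the positive control, reached in at least 60% of replicates, without over 20% cell loss; inconclusive = no rule given, readout overlaps actives, possibly toxicity-flagged; inactive = the rest, including those meeting only one limit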
Target sequence (P16581 whole entry, looked up): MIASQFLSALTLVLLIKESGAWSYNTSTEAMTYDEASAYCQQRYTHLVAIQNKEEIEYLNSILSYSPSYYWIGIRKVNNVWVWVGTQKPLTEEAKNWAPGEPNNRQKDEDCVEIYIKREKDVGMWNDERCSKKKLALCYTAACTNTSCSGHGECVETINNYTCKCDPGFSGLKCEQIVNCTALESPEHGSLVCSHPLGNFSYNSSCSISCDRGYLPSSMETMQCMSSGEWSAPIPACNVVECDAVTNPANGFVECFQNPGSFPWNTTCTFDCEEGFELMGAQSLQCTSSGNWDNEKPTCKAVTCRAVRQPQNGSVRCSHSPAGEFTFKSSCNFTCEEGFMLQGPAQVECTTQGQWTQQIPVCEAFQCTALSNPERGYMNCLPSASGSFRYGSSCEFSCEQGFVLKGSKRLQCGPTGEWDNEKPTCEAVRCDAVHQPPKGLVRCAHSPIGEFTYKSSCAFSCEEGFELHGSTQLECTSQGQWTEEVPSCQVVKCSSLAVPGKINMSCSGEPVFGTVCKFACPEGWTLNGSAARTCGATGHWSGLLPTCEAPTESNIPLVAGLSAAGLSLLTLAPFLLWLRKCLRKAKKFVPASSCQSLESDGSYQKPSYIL
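System: HUVEC, human umbilical vein endothelial cells; quantity: 3,000 cells/well; buffer or medium: EGM-2 medium, gelatin-coated wells; dosing: single-point compound dose; detection: immunofluorescence imaging; evaluation: % PE-positive cells; benchmarks: TNF-alpha, DMSO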
Ecoli rRNA inh: reduced GFP signal of wild-type E. coli, primary screen, bacterial rRNA inhibitor project, GFP/RFP fluorescence, OD600, single point; AID 720706, 2013; hit rate 1.6% among 350,000; GFP signal change (wild-type ribosome), % (test concentration not listed); E. coli WT GFP vs humanized-ribosome RFP mutants, 24 h; hits give low values; DMSO median 0, no signal -100;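 active = significant combined selectivity score with lowered wild-type GFP, culture density cut under 30%, mutant RFP and density less affected; inactive = any of these conditions unmet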
Cneo AK release: Cryptococcus neoformans cell lysis inducers, primary screen, AK release luminescence, single concentration. C. neoformans lysis, adenylate kinase release luminescence, 4 h; normalised: neutral wells 0, clomiphene wells 100. lysis activity, % at 15 µM. hit rate 0.2% among 360,000. AID 651654, 2012;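 active = mean lysis activity across replicates of at least 80%, whatever share of replicates individually reach that level; inactive = mean lysis activity below 80%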
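Signal: Adenylate kinase release luminescence | Assay system: Log-phase Cryptococcus neoformans yeast cells | Input: Cells at 5 × 10^6 per mL | Buffer or medium: Fresh YPD growth medium | Compound: Single dose | Schedule: Static 4 h at 37 °C with compound, 1 h detection | Controls: Clomiphene | Read-out: Luminescence rise reflecting yeast cell lysis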
DENV2 CPE rescue: inhibitors of DENV2 cytopathic effect, primary screen, cell-based, plate reader, single concentration. DENV2-infected cells, cytopathic effect rescue. CPE inhibition, % at 9.99 µM. hit rate 1.7% among 350,000. AID 651640, 2012; in the data active = CPE inhibition above about 20%, passing the limit was not always enough; inconclusive = no clear call, values can overlap the other calls; tested in BHK-21 cells;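 note: 0% = median of neutral control wells and 100% = median of positive control wells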
miR-122 sensor: miR-122 Renilla sensor signal increase in Huh7, primary screen, miR-122 inhibitor project, cell-based, single point, plate reader; Huh7 miR-122 Renilla luciferase sensor, 48 h; neutral wells = 0, positive control = 100; activation (reporter increase), % at 12.5 µM; hit rate 0.3% among 340,000;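 active = mean replicate activation score at least 90 and every replicate individually at or above 90; inconclusive = only one of the two criteria met; inactive = neither criterion met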;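 note: higher luciferase means less miR-122 activity so hits act as miR-122 inhibitors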
AID977621: growth inhibition of wild-type GFP E. coli, dose response, H69 mutant RFP, cherry-pick; 1,900 tested, under 10 active; activity change, negative = inhibition at 50 µM; shares compounds with Ecoli rRNA inh; E. coli wild-type GFP strain growth, fluorescence, 24 h;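 active = Wild-type ribosome reporter drop at least double the humanized mutant ribosome reporter drop, growth loss under a set limit; inconclusive = no clear call, values can overlap the other calls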;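 note: wild-type GFP and H69 mutant RFP strains grown together 50/50 in each well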
AID977628: E. coli growth inhibition, wild-type GFP versus h24 humanized RFP strain, dose response, h24 mutant RFP vs wild-type GFP, cherry-pick. shares compounds with Ecoli rRNA inh. E. coli WT GFP strain growth, fluorescence, 24 h. activity change, negative = inhibition at 50 µM. 1,900 tested, under 10 active. AID 977628, 2014;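 active = compound lowering the normal-ribosome reporter at least twice as much as the humanized-ribosome reporter, growth loss under a set limit; inconclusive = no clear call, values can overlap the other calls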;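 note: wild-type GFP and h24 humanized RFP strains co-cultured 1 to 1 per well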
* = called active by the depositor; ? = inconclusive; . = not tested or not shown; [ ] = remark or other dose. Sampled rows, rich in hits. Any-hit rate of the full collection: about 3.1%.

SMILES | E-selectin induc | Ecoli rRNA inh | Cneo AK release | DENV2 CPE rescue | miR-122 sensor | AID977621 | AID977628
CS(=O)(=O)N1[C@@H]2c3ccc(-c4ccc(F)cc4)c(=O)n3C[C@@H]2[C@@H](CO)[C@@H]1C(=O)O | 0 | 4 | -4 | -3 | . | . | .
CCOC(=O)c1c(C)nsc1NCc1ccccc1 | . | -29* | . | -2 | . | -24 | .
O=C(NC(=O)c1ccccc1)Nc1ccc(-c2cnco2)cc1 | 0 | 16 | 1 | 1 | 6 | . | .
CC(=O)N1CCOc2ccc(S(=O)(=O)N(C)c3ccc(C)cc3)cc21 | . | -21* | 6 | -3 | 1 | -13 | .
c1ccc(Sc2ncnc3ccccc23)cc1 | . | -18* | 2 | ? | -9 | . | ?
CC(C)(C)c1ccc(-c2noc(CCC(=O)NCc3ccco3)n2)cc1 | -1 | -24* | . | -1 | . | -5.1 | ?
Cn1cc([N+](=O)[O-])c(C(=O)Nc2ccc(-c3nc4ccccc4[nH]3)cc2)n1 | . | -26* | . | -11 | . | -29 | ?
COc1ccc(NC(=O)c2cccc(Oc3ccc([N+](=O)[O-])cc3Cl)c2)cc1 | 0 | -24* | . | -3 | . | 1.8 | -2.2
C[C@@H]1CCCCO[C@H](CN(C)C)[C@@H](C)CN([C@H](C)CO)C(=O)c2cc(NC(=O)Nc3cccc4ccccc34)ccc2O1 | 0 | 2 | -5 | -9 | -1[16.7 µM] | 5.2 | ?
O=C(Cc1ccccn1)NCC[C@@H]1CC[C@@H](NS(=O)(=O)c2ccc(F)cc2)[C@H](CO)O1 | -2 | 3 | -1 | -6 | . | . | .
COCC#Cc1ccc([C@@H]2[C@@H](CO)N3C(=O)CN(C(=O)Nc4cc(F)ccc4F)C[C@H]23)cc1 | . | -2 | . | . | . | . | .
O=C(COc1ccc(Br)cc1)Nc1ccc(C(=O)Nc2ccccc2C(=O)O)cc1 | . | -28* | -3 | -7 | 7 | -2.8 | -6.1
C[C@@H]1CCCCO[C@@H](CN(C)C(=O)Nc2ccc(F)cc2)[C@H](C)CN([C@H](C)CO)C(=O)c2cc(NS(=O)(=O)c3cn(C)cn3)ccc2O1 | 0 | 0 | 59 | -2 | 1[16.7 µM] | . | .
CCCN(C)C[C@H]1OCCCC[C@@H](C)Oc2ccc(NC(=O)c3ccncc3)cc2C(=O)N([C@@H](C)CO)C[C@H]1C | 1 | 0 | . | . | 14[16.7 µM] | . | .
C[C@H]1CN([C@@H](C)CO)C(=O)c2cc(-c3ccc(C#N)cc3)cnc2O[C@@H]1CN(C)C(=O)Nc1ccc(F)cc1 | 1 | -17 | 2 | -3 | -1[16.7 µM] | . | .
Cc1cccc(-c2cc3nc4c(c(N5CCOCC5)n3n2)CCCC4)c1 | . | -33* | -2 | . | -7 | -17 | ?
CC(C)NC(=O)Nc1ccc2c(c1)CC(=O)N([C@H](C)CO)C[C@@H](C)[C@H](CN(C)C(=O)Nc1ccc3c(c1)OCO3)O2 | 0 | 4 | 6 | 14 | 6[16.7 µM] | . | .
C[C@@H]1CCCCO[C@@H](CN(C)Cc2ccc3c(c2)OCO3)[C@H](C)CN([C@@H](C)CO)C(=O)c2cc(N(C)C)ccc2O1 | . | -2 | 3 | -7 | 2[16.7 µM] | . | .
Cc1occc1C(=O)Nc1ccc2c(c1)CCC2 | . | -13* | . | -5 | -4 | ? | ?
Cc1[nH]nc2c1C(c1ccc(F)cc1)N(Cc1ccccc1)C2=O (stereo not drawn) | 0 | -21* | . | 1 | . | . | ?
C[C@H](CO)N1C[C@H](C)[C@@H](CN(C)S(=O)(=O)c2cccs2)Oc2c(NC(=O)CCCN(C)C)cccc2C1=O | . | 0 | . | . | . | . | .
